The apparent Kd is a dissociation constant that holds for the conditions of the assay.

This series has as its system MS2 coat protein. Kind of series: apparent Kd, MS2 coat protein; higher = weaker binding; RNA-MaP array; FMN 200 µM where present. Summed up:
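The apparent Kd comes from binding curves fitted cluster by cluster, filtered, and summarised as a median. Those curves followed SNAP-549-labelled MS2 coat protein from 0.7 or 1.5 nM, doubling to 3 µM, on Illumina sequencing-chip clusters where stalled E. coli RNA polymerase had transcribed the designs, without and then with constant ligand. The buffer was 100 mM Tris-HCl pH 7.5, 80 mM KCl, 4 mM MgCl2, BSA, DTT, yeast tRNA and Tween-20, and green signal was normalised to red-channel RNA signal and control-cluster median Fmax.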

Setting [1] is: designed as: OFF switch for flavin mononucleotide, no ligand.
The mark [2] stands for this setting: ligand present: flavin mononucleotide, designed as: OFF switch for flavin mononucleotide.
Setting [3] is: designed as: ON switch for flavin mononucleotide, no ligand.
[4] abbreviates: ligand present: flavin mononucleotide, designed as: ON switch for flavin mononucleotide.

As for “CAGGUAGACUGAGGAUAUACAUGACUUAGUCUAUCUAGGUCUAAAAUCACAUGAGGAUCACCCAUGUAGAAGGCAGUCUGCCUG”, the “apparent Kd” value under setting [1] is 17.6 nM and the “apparent Kd” value under setting [2] came out at 24.2 nM.
The corresponding values for “AGAAACUACGAGAAGGACAUGAGGAUCACCCAUGUAACCACUUAGUGGAAUGUAGGAUAUCGUAGUUUCAGGAUCGUGAGAUCA” are 6.91 nM and 9.58 nM.
The matching figures for “CGCCUGUGAGGAUAUCCAUCUGGAUCAGACUAGAUCCUGAUGGAGAAGGCACAUGAGGAUCACCCAUGUCGGCG”: 23.1 nM and 22.4 nM.
On to “AGGAGGUCAGGAUAUGCUGCUCGUCACUUGCGUGAUGAGUAGCAGAAGGGACAUGAGGAUCACCCAUGUAAAAA”, for which the “apparent Kd” value reads like this: under setting [1], 52.6 nM; under setting [2], 88.7 nM.
The matching figures for “CAGAAGUCAGGAUAUCCAUGGCGGCACUUGCGUGGUGGCGUGGAGAAGGGACAUGAGGAUCACCCAUGUAAAGA”: 59.1 nM and 48.2 nM.
On to “AAAAAACAUGAGGAUCACCCAUGUAAUACAACGUCAGGAUAUUGAUUUUAUUAUGUAUUGCAAGAAGGGACUUGUA”, for which the “apparent Kd” value was determined as 72.1 nM under setting [3] and 25.4 nM under setting [4].
The corresponding values for “GUUUUCACAUGAGGAUAUGCUCGCAUUUCAAGAGCAGAAGGUAUGUCUUUAGACAUGAGGAUCACCCAUGUAUUUAUCAUUGAA” are 91.1 nM and 28.4 nM.
In the case of “CUAUUCCGAGGAUAUACAUGAGGAUCACCCAUGUCGGGCCUCUGCGUUUAGCGCGUAAGUAGAAGGUGGGUUUC”, the “apparent Kd” value is, setting by setting: under setting [1], 31 nM; under setting [2], 32.9 nM.
The corresponding values for “AACUUGUCAGGAUAUCUUACAUUUGCAUCAUAGUUACCAUUGGAGAAGGGACAUGAGGAUCACCCAUGUUUGGU” are 41.3 nM and 39.3 nM.
The matching figures for “AAAUCGAGUGUAGGAUAUGCACAGUUUGACCGUGCAGAAGGACACAUGAGGAUCACCCAUGUUAGCUCAUGGGCGGUGACUUAG”: 92.2 nM and 82.2 nM.
For “UGGUCCUAGGGAGGAUAUGGGAAGAUACAUGAGGAUCACCCAUGUUUAAGAAUGCCGAGAGGCAACUAGAAGGCCCUAGUACCU”, the “apparent Kd” value reads like this: under setting [3], 439 nM; under setting [4], 20.6 nM.
The corresponding values for “GACUUGGCUACAUGAGGAUCACCCAUGUUUGACUGGAUCGAUCAGGAUAUAGUAAUUUGCAACAAUUAGAAGGGAUAUUUACGG” are 65.9 nM and 56.9 nM.
As for “GGUUUGCGGCAGGAUAUCCAUCCGCGGUAUGGUGGAGAAGGGCUGACAUGAGGAUCACCCAUGUGCGUCCUGGG”, the “apparent Kd” value runs as follows: under setting [1], 26.6 nM; under setting [2], 38.4 nM.
The corresponding values for “CAUGUUAUACAGGAUAUCCGUAUGUAAUUCGUCGGAGAAGGGUAUACAUGAGGAUCACCCAUGUAUUCCUAGCU” are 16.1 nM and 20.8 nM.
The matching figures for “GCCUUAUCAGUCAGGAUAUACAAUAAAAUAAUUAAGUAGAAGGGACAUGAGGAUCACCCAUGUACAUUACAUUG”: 18.6 nM and 53.5 nM.
For the sequence “GCACGGUAAGUGAGGAUAUACCUCUGGAUACAGAGGUAGAAGGCACAUGAGGAUCACCCAUGUCUCAGCCGUGC”, the “apparent Kd” value reads like this: under setting [1], 16.3 nM; under setting [2], 78.2 nM.
The corresponding values for “AUUGGUUAAGGAUAUCCCUUAGCAGACAUGAGGAUCACCCAUGUCGUCAUGAGGCCAGGCGGAGAAGGUGACUAAU” are 55.4 nM and 35.8 nM.
For the sequence “GCUUUAUUGGUCAGGAUAUACAUUUGCUACUCUUUGUAGAAGGGACAUGAGGAUCACCCAUGUACUUUACAUUC”, the “apparent Kd” value runs as follows: under setting [1], 16 nM; under setting [2], 16.4 nM.
As for “CUUAAACAUGAGGAUCACCCAUGUCAGGAUAUGAUACUAUGUACUUCGGUACAUAGUAUCAGAAGGGAUAUAAA”, the “apparent Kd” value runs as follows: under setting [1], 34.2 nM; under setting [2], 33.5 nM.
In the case of “GAGUGGUUGGGAGGAUAUGCAUUGUUAUUAAAUGCAGAAGGUUUUAACAUGAGGAUCACCCAUGUAGGACUAUUCCUGUGUUUC”, the “apparent Kd” value runs as follows: under setting [3], 17.4 nM; under setting [4], 14.6 nM.
The matching figures for “GGACGUCACAUAUACAUGAGGAUCACCCAUGUCAAAAGACAUGAGGAUAUGGAUCCUAAUUGGAUCCAGAAGGCAUGGACGUCC”: 832 nM and 51.9 nM.
For the sequence “UGAGCCUCGUGAGGAUAUACAUGAGGAUCACCCAUGUAAUAAAGUGAACGGAGGAAACUCCGAAUGUAGAAGGCACGAGGCUCA”, the “apparent Kd” value under setting [1] came to 47.9 nM and the “apparent Kd” value under setting [2] turned out to be 443 nM.
The matching figures for “AGCGGCGCGGGCCACCGCAGGACCAGAAGGACAUGAGGAUCACCCAUGUAGCAGAACAGGGCGGUGUAGGAUAUGGCAGGCUCG”: 22.5 nM and 51.6 nM.
The corresponding values for “CCUGCGGACAAAGGAUAUUGCGGUGGCCGGCUCAGUAAAUCUAGCCAACAUGAGGAUCACCCAUGUAAGAAGGUUGCCGUUGGU” are 19.1 nM and 35.1 nM.
The matching figures for “AACGAGCUAGGAUAUGCACGGAAAAGCGUGGUCACUUAUGGACAUGAGGAUCACCCAUGUAGAAGGAGCGACGC”: 22.5 nM and 18.9 nM.
As to “UCAAAGAGAUCGAAUGGGAGGCGUAAGGAUAUGCACAUGAGGAUCACCCAUGUCUACGAAAGUAGGCAGAAGGUACGCGGGAUU”, the “apparent Kd” value under setting [3] was 315 nM and the “apparent Kd” value under setting [4] is 34.2 nM.
Consider “AGUAAGAUGCAGAAGGUGUUAGCUAGAGCUACGACAUGAGGAUCACCCAUGUACUAGAAAACGUACAAGGAUAUGCAUCUUACA”, for which the “apparent Kd” value under setting [3] amounted to 7.36 nM and the “apparent Kd” value under setting [4] turned out to be 5.98 nM.
Regarding “GUGUACAGAGGAUAUACUGGAGCAUGGAAACAUGCAACUUCACAUGAGGAUCACCCAUGUAGAAGGCUGUACAC”, the “apparent Kd” value runs as follows: under setting [1], 17.6 nM; under setting [2], 68.4 nM.
The corresponding values for “UGCUGGCAAGGAUAUACUCGGGAUGCUAGUCGCGCGGUUGCACAUGAGGAUCACCCAUGUAGAAGGUGUCUGUG” are 195 nM and 160 nM.
In the case of “GUAUGAGCGAUAGGAUAUACUGGGAUUGAAUGGGUAGAAGGAUUUCUAGUGGGAAAGACAUGAGGAUCACCCAUGUCGCGGACC”, the “apparent Kd” value worked out at 37.9 nM under setting [3] and 35.4 nM under setting [4].
Regarding “AGAACGUCAGGAUAUGCAACAACAAGUAAAUAGAGAAGAAGGCAGAAGGGACAUGAGGAUCACCCAUGUAAGAA”, the “apparent Kd” value was 36.6 nM under setting [1] and 36.3 nM under setting [2].
The corresponding values for “AGGCGGAAAGUCAGGAUAUCUUGACCAAAGGGUUGAGAGAAGGGACAUGAGGAUCACCCAUGUGGCGACCGCCA” are 37.5 nM and 67.9 nM.
The matching figures for “CUAAAUCAUGUAGGAUAUCGAUUGCGUCGCGAUCGAGAAGGACAUGAGGAUCACCCAUGUCAGAACGUCUGCGUUCAGACGUUG”: 48.5 nM and 361 nM.
The corresponding values for “UAUAUAUAGUAAGGAUAUGUAUAUUUUUUAUAAACAGAAGGUACUGACAUGAGGAUCACCCAUGUUUUAGUGUGGGCAUGUAGA” are 79.3 nM and 122 nM.
As for “GAGUGGAAGGCCGCUACAUGAGGAUCACCCAUGUGCUAAGCACAGGAUAUCGCGCUGGCCCGGCGCGAGAAGGGUGACGGCCUG”, the “apparent Kd” value is 674 nM under setting [3] and 324 nM under setting [4].
As for “UUGGACGUCGUAGGAUAUGUAGGAUAUUCCUACAUGAGGAUCACCCAUGUUGACAUGGAAGAAGGACAGAGGGACGAUGUCCAU”, the “apparent Kd” value by setting is: under setting [3], 454 nM; under setting [4], 11.6 nM.
“CCUCCACAUGAGGAUCACCCAUGUCAGGAUAUCGUGUGCGCGUUUUCGGUCUUUCGUGCGAGAAGGGACGUCUG”: the “apparent Kd” value by setting is: under setting [1], 36.9 nM; under setting [2], 35 nM.
The corresponding values for “UAAUUAAGUGUGAGGAUAUGCUGGUCCUUGGAUCAGCAGAAGGCACAUGAGGAUCACCCAUGUAAUUUAUAUAU” are 98.2 nM and 485 nM.
Regarding “UUGGUAUUCGUAGGAUAUCUGUCGCCACCGUGUGGAGAAGGACGAACAUGAGGAUCACCCAUGUAUCAUGGUGUGGGCUUUGUU”, the “apparent Kd” value was 504 nM under setting [1] and 470 nM under setting [2].
For the sequence “CCGGAAACGGGUAGCUGACAUGAGGAUCACCCAUGUGAAUCACAGGAUAUGGAUCCUAAUUGGAUCCAGAAGGGUGUCAGCUAC”, the “apparent Kd” value under setting [3] was determined as 1020 nM and the “apparent Kd” value under setting [4] was found to be 125 nM.
Consider “AAUUAUUGAUGAGGAUAUUGUGGUGAAACACGACGAGAAGGCAUAUGUCACAUGAGGAUCACCCAUGUGAGCCUUGUGGAUAUA”, for which the “apparent Kd” value runs as follows: under setting [1], 52 nM; under setting [2], 112 nM.
The corresponding values for “AAGAGUACAGGAUAUACAUGAGGAUCACCCAUGUGAAAAUUAAGUGGCGUACCACAAAGUAGAAGGGUACUGGA” are 22.4 nM and 50.8 nM.
Consider “AGUUUAUAUCGAGGAUAUAAGUCUAGGACAUGAGGAUCACCCAUGUAUGUCUUAGAAGGCGAUAUAAACAGCCUGUUACAGGCA”, for which the “apparent Kd” value by setting is: under setting [3], 31.5 nM; under setting [4], 7.04 nM.
On to “UGUCGGAGCAGAGGAUAUUACAUGAGGAUCACCCAUGUAUGAACCAAUACCUGGAAACAGCAAUGUAAGAAGGCUGCUCCGACA”, for which the “apparent Kd” value is, setting by setting: under setting [1], 12.5 nM; under setting [2], 141 nM.
The corresponding values for “UGACGUAAAGAGAAGGGCUACUGGUUGAAACCUGCGGCCUCUGGAACAUGAGGAUCACCCAUGUAGCAGGAUAUCUUUGCAUCA” are 166 nM and 18.1 nM.
The matching figures for “ACAAAUGGAGGAUAUACAUGAGGAUCACCCAUGUAUAUCCUACAUAUGUGAUAAUAAUGUAGAAGGCCAUUUGA”: 11.6 nM and 11.4 nM.
As for “GAAUAUUCGUUGUACAUGAGGAUCACCCAUGUGACUUGACAUGAGGAUAUGGAUUCUAAUUGGAUCCAGAAGGCAUGAAUAUUC”, the “apparent Kd” value came to 122 nM under setting [3] and 31.5 nM under setting [4].
As for “CAGCAGUGUAAGAAGGCUGCUCCGAUAAGGAGCAGAGGAUAUUACAUGAGGAUCACCCAUGUAUGAACCAAUAGCUGAAAUAAA”, the “apparent Kd” value under setting [1] was 9.12 nM and the “apparent Kd” value under setting [2] was 85.3 nM.
